ALR inh – inhibitors of human ALR sulfhydryl oxidase, primary screen, biochemical, H2O2 detection, HRP-luminol luminescence, single point; FAD-linked sulfhydryl oxidase ALR (Homo sapiens), P55789; purified ALR, DTT oxidation; inhibition, % (concentration not given with the values); hit rate 3.8% among 290,000; AID 485317, 2010;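 active means mean replicate inhibition above about 79%, with every replicate also reaching it, limit read from the data; inconclusive means only one of the two criteria met; inactive means mean below limit and not every replicate reaching it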
NALP3 yeast inh – NALP3 inflammasome inhibitors in reconstituted yeast, primary screen, luminescence, uHTS | Yeast reconstituted NLRP3/ASC/caspase-1, beta-gal luminescence, 24 h | inhibition, % at 10 µM | hit rate 0.39% among 330,000;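 active means inhibition of 50% or more; inactive means inhibition below 50%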;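 further: plate controls were induced DMSO wells for no effect and uninduced yeast grown without galactose for full effect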
Calb FLC – C. albicans growth inhibition with fluconazole, primary screen, CaCi-2 strain, Alamar Blue fluorescence | C. albicans CaCi-2 (fluconazole-resistant clinical isolate) + fluconazole, 48 h | growth inhibition, % (concentration not given with the values) | hit rate 0.57% among 300,000 | AID 1979, 2009;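 active means growth inhibition above about 58% in most replicates, limit read from the data, passing the limit was not always enough; inconclusive means exactly half the replicates above a set limit; inactive means most replicates below a set limit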;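 further: all wells also contain fluconazole at 8 µg/ml as a sub-toxic cotreatment; 0% = median of DMSO wells and 100% = median of geldanamycin control wells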
NALP1 yeast inh – NALP1 inflammasome inhibitors in reconstituted yeast, colorimetric, S. cerevisiae, triplicate retest | S. cerevisiae NALP1/ASC/caspase-1 growth, X-gal OD620, 72 h | inhibition, % at 10 µM | hit rate 0.61% among 280,000 | AID 2071, 2009; in the data active means inhibition mostly above about 24%, no sharp cut-off; inactive means mostly below about 32%
ATG4B inh – ATG4B protease inhibitors, primary screen, biochemical, fluorescence, uHTS. AID 504462, 2011. hit rate 0.51% among 340,000. Cysteine protease ATG4B (Homo sapiens), Q9Y4P1. inhibition, % at 8.33 µM. ATG4B cleavage of LC3-PLA2, NBD-HPC fluorescence, 1 h; in the data active means inhibition above about 40%
Target sequence (Q9Y4P1 whole entry, looked up): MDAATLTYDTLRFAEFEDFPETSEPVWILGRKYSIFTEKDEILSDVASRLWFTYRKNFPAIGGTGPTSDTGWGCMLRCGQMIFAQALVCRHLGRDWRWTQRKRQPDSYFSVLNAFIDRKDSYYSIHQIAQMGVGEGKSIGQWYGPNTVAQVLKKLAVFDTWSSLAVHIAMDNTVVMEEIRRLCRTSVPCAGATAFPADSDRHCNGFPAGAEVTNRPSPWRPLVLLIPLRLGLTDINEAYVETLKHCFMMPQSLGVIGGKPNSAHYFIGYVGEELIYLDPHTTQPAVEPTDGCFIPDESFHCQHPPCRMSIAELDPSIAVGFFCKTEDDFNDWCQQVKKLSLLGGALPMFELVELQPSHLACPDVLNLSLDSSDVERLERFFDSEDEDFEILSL
UCH37 inh – inhibitors of human UCH37 deubiquitinase, primary screen, biochemical, Ub-AMC cleavage, fluorescence; Ubiquitin carboxyl-terminal hydrolase isozyme L5 (Homo sapiens), Q9Y5K5; purified proteasome/UCH37; inhibition, % (test concentration not listed); hit rate 0.33% among 330,000;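 active means mean inhibition over replicate wells above about 20%, limit read from the data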;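 further: 0% = compound-free wells with enzyme and 100% = wells lacking proteasome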
Target sequence (Q9Y5K5 whole entry, looked up): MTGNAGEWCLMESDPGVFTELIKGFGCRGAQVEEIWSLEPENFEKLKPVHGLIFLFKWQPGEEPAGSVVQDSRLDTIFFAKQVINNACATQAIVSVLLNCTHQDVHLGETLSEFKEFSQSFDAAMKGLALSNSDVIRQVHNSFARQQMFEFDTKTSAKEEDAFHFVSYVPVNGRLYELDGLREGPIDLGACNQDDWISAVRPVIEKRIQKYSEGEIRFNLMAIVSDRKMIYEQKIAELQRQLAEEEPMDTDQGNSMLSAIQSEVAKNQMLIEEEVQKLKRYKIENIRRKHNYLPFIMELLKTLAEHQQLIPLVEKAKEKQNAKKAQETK
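Material: human UCH37 enzyme supplied as purified proteasome complex. Measure: % inhibition of Ub-AMC cleavage fluorescence. Medium: pH 7.4 Tris-HCl (50 mM) with ovalbumin, ATP-MgCl2, DTT. Times: 30 min preincubation with enzyme, 25 min cleavage at room temperature. Detection: AMC fluorescence intensity at 355/460 nm.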
* = called active by the depositor; i = inactive; ? = inconclusive; . = no result given. Hits are enriched below; roughly 4.8% of the tested compounds scored in any of these assays.

SMILES | ALR inh | NALP3 yeast inh | Calb FLC | NALP1 yeast inh | ATG4B inh | UCH37 inh
CCOC(=O)CSC1=C(C#N)C(=O)NC2(CCCCC2)S1 | 97.7* | 1.7 | -5.8 | 5.7 | 8.5 | 14.9
CCOC(=O)CSc1nc(N)c(C(=O)Nc2ccc(N(C)C)cc2)s1 | 87.8* | -12.5 | -2.8 | 2.1 | 2.2 | 12.0
COC(=O)c1ccc(-n2c(CCC(=O)O)ccc2-c2ccc(C)cc2)cc1 | 62.9 | 4.4 | -5.8 | 8.1 | 7.3 | -1.1
COc1ccc(O)c(C=NNC(=O)c2c(C)nnn2-c2nonc2N)c1 | . | . | . | . | . | 3.3
O=[N+]([O-])c1ccc(N/N=C2\CC3CC=CC23)cc1 (configuration not stated) | 95.7* | 30.8 | -1.9 | -12.9 | -0.8 | .
O=C(CCc1ccc(S(=O)(=O)NC2CCCCC2)cc1)Nc1ccccc1 | -4.9 | 21.3 | -0.2 | 8.9 | -11.8 | 1.0
Cc1ccc(-c2nc(SCC(=O)N(C)C3CCS(=O)(=O)C3)[nH]c2-c2ccc(C)cc2)cc1 (configuration not stated) | 97.8* | 4.1 | 16.1 | 3.0 | -8.4 | -7.7
CCOc1ccc(C(=O)NCCc2ccccc2)cc1 | . | 28.9 | 17.2 | 2.8 | 10.8 | 1.1
O=C(CSCc1ccc(Cl)cc1)Nc1cccc(C(=O)Nc2ccccc2C(=O)O)c1 | 97.6* | 14.0 | -5.1 | 38.8 | -6.4 | 1.1
O=C(CSCCc1ccccn1)Nc1ccc(Br)cn1 | 98.6* | 11.7 | 3.5 | -5.6 | -2.3 | 0.5
Cc1cc(C)cc(OCC(=O)NNC(=S)NC(=O)C2CC2)c1 | 35.0 | 31.1 | 118.8* | 2.0 | -9.7 | 2.4
CC(C)CC(=O)NC(=S)NNC(=O)c1ccc([N+](=O)[O-])cc1 | 9.9 | 19.3 | 27.8 | -9.6 | 2.5 | 5.3
COc1ccccc1Nc1nc(C2(C)CCC(=O)O2)cs1 (configuration not stated) | 95.9* | 8.1 | 4.6 | 35.8 | 1.1 | 0.6
COc1cc(C=N/N=C2/NC(=O)C(CC(=O)O)S2)ccc1OCc1cccc(Cl)c1 (configuration not stated) | . | . | . | . | . | 8.6
COc1ccccc1-c1noc(CSc2nc(N)cc(=O)[nH]2)n1 | -3.6 | -0.9 | 0.4 | 32.7* | -1.7 | 3.5
CCOc1ccc(NC(=O)CS(=O)CC(=O)NC2CCCc3ccccc32)cc1 (configuration not stated) | . | -1.3 | ? | 11.8 | -16.1 | 2.8
C#CC[N+]1(CC#Cc2ccccc2)CCCCC1 | -1.2 | 11.3 | 0.7 | 9.8 | 8.3 | 2.2
CSC1=NSC2=NC(=O)/C(=C/c3coc4ccccc4c3=O)C(=N)N12 | 98.3* | . | . | 28.5 | 12.8 | -16.4
COC(=O)c1cccc(-n2c(CCC(=O)O)ccc2-c2cccs2)c1 | 36.0 | 17.0 | 3.5 | 24.4 | -2.1 | 3.4
Cc1cc(Cl)cc(Cl)c1OCC(=O)NCc1ccco1 | 91.3* | 21.7 | -4.3 | 23.6 | -4.3 | -1.1
CC(=O)CN1Cc2ccccc2C1=NC(=O)Nc1ccccc1 | . | . | . | . | . | 1.0
CCCCOc1ccc(CSc2nnc(C)n2N)cc1[N+](=O)[O-] | 59.6 | 6.3 | 5.3 | -31.6 | 3.8 | 7.0
NC(=O)c1c(NC(=S)Nc2ccccc2)sc2c1CCCC2 | -19.5 | 27.3 | 33.1 | 0.8 | 1.2 | -24.2
CC1CCN(C(=O)COC(=O)c2ccc(Cl)nc2)CC1 | 0.7 | 11.8 | . | . | -2.9 | 1.9
CCOc1ccccc1C=NNC(=O)CNC(=O)c1ccc(S(=O)(=O)N2CCOCC2)cc1 | . | . | . | . | . | 2.5
SMILES | ALR inh | NALP3 yeast inh | Calb FLC | NALP1 yeast inh | ATG4B inh | UCH37 inh
CCOC(=O)c1c(N)sc2c(NC(C)=O)cccc12 | 98.4* | 8.1 | 3.5 | -7.4 | -15.4 | 0.2
CCn1c(N)c(C(=O)NCc2ccc3c(c2)OCO3)sc1=S | 99.1* | 2.9 | -1.3 | 4.2 | 0.5 | 8.0
O=C(Nc1ccc(Cl)cn1)Nc1ccc(Cl)cn1 | -1.2 | 19.1 | -7.6 | 30.3* | -7.1 | 5.7
CCCCSc1nc2sc3c(c2c(=O)n1-c1ccc(C)cc1)CCN(C)C3 | -7.7 | 16.6 | 6.9 | 19.0 | 12.2 | -22.0
Cc1c(Cl)cccc1NC(=O)CSC(N)=O | 99.1* | 0.5 | 0.6 | 8.5 | -2.2 | 5.4
Cc1cc(C)nc(SCc2ccc(C(=O)NN=Cc3ccncc3)cc2)n1 | . | . | . | . | . | 0.6
Cc1nonc1C(=O)NN=Cc1ccc(O)cc1 | . | . | . | . | . | 2.9
CCOC(=O)CNC(=O)CNC(=O)Cn1ccc2ccccc2c1=O | -11.8 | 6.8 | 30.2 | 39.5* | -10.2 | -1.5
CC(/C=C/c1ccco1)=NNC(=O)c1cccc(Cl)c1 | . | . | . | . | . | 12.0
COc1cc(/C=N/NC(=O)CSCc2ccc([N+](=O)[O-])cc2)cc(OC)c1OC | 98.2* | 5.5 | 6.4 | 14.9 | -19.4 | .
Cc1[nH]n(-c2ccccc2)c(=O)c1C=NNC(=O)c1cccc(F)c1 | . | . | . | . | . | -3.4
CC/C(=C(/CC)c1ccc(O)cc1)c1ccc(O)cc1 | 99.0* | 31.8 | . | 22.9 | 4.0 | 2.2
Oc1ccc(CN2CCN(Cc3ccccc3)CC2)c2cccnc12 | -7.1 | -12.4 | 60.3* | . | -5.1 | 3.2
COc1cccc(/C=N/NC(=O)CNC(=O)c2ccncc2)c1O | 90.5* | 3.6 | -10.4 | -13.9 | 8.8 | .
Cc1ccc(S(=O)(=O)CCSc2cccc(C(=O)Nc3ccccc3C(=O)O)c2)cc1 | 98.7* | 3.2 | 8.3 | 1.3 | -2.3 | 24.8*
COC(=O)C(N)Cc1ccc(O)c(O)c1 (configuration not stated) | 99.2* | 15.9 | 12.4 | 6.9 | -0.6 | -0.1
COc1ccc(-c2cc(-c3ccccc3)nc(=O)[nH]2)cc1 | 1.1 | 7.0 | -0.5 | . | 0.2 | i
Oc1cc2c(c(Cl)c1O)CCNCC2c1ccccc1 (configuration not stated) | 98.7* | 11.6 | 35.7 | . | -4.0 | 4.6
CCOC(=O)c1oc2ccccc2c1CN1CCN(c2ccccc2)CC1 | 94.0* | 11.9 | -0.5 | 11.4 | 1.1 | 3.1
Cc1ccc(-c2ccc(/C=N/n3cnnc3)o2)cc1 | 0.1 | 14.9 | 2.6 | 38.6* | 5.7 | .
CC(=O)CSc1ncnc2sc3c(c12)CCC3 | 93.6* | 9.1 | 14.4 | 2.8 | 18.8 | -0.9
O=C(C[n+]1ccccc1)NN=Cc1cc(Br)ccc1F | . | . | . | . | . | 3.6
CCCOc1ccc2ccccc2c1C=Nn1c(C)nnc1-n1nc(C)cc1C | . | . | . | . | . | -2.0
CC(=NOCc1ccc(C#N)cc1)c1ccc(S(=O)(=O)N(C)C)cc1 | . | . | . | . | . | 0.0
CC1(C)CC(N2CCN(c3ccccc3)CC2)=CC(=[N+]2CCCC2)C1 | 55.5 | -9.6 | 93.9* | 11.7 | 3.9 | 7.4
COc1ccc(-c2c(-c3ccc(O)cc3O)n[nH]c2C)cc1OC | 88.4* | 12.7 | ? | -4.6 | -1.4 | 0.4
COC(=O)CSc1nc2cc3c(cc2cc1C)OCO3 | 21.0 | -17.5 | -1.9 | -15.5 | -6.3 | 3.1

Screening results deposited in PubChem by several laboratories.
